{"source": "ChEMBL document CHEMBL2169769", "about": "“Synthesis and biological characterization of protease-activated prodrugs of doxazolidine” (J Med Chem, 2012)", "key": {"[1]": {"test": "Cytotoxicity against doxorubicin-resistant human NCI-ADR-RES cells incubated for 24 hrs measured after 5 day", "type": "functional, cell-based", "how_it_was_run": "(§1)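 Cells seeded 1000/well, adhered overnight, then serum-free medium with or without plasmin, trypsin, cathepsin B or papain (0.2 U/well), aprotinin (5 µM) or protease inhibitor cocktail (1X). Prodrug 2000–1 nM final, 24 h; then complete medium up to 5 days or control 80% confluence. Formalin fixed, crystal violet, A582; % of control fit to variable-slope sigmoid for IC50.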"}, "[2]": {"system": "BXPC-3", "test": "Cytotoxicity against human BxPC3 cells incubated for 24 hrs measured after 5 days in presence of 0.2 U human plasmin", "type": "functional, cell-based", "how_it_was_run": "as §1"}, "[3]": {"system": "MIA PaCa-2", "test": "Cytotoxicity against human MIAPaCa2 cells incubated for 24 hrs measured after 5 days in presence of 0.2 U cathepsin B", "type": "functional, cell-based", "how_it_was_run": "as §1"}, "[4]": {"system": "HEK-293T", "test": "Cytotoxicity against human HEK293T cells incubated for 24 hrs measured after 5 days in presence of 0.2 U human plasmin", "type": "cell-based", "how_it_was_run": "as §1"}, "[5]": {"system": "SHP77", "test": "Cytotoxicity against doxorubicin-resistant human SHP77 cells incubated for 24 hrs measured after 5 days in presence of 0.2 U human plasmin", "type": "functional, cell-based", "how_it_was_run": "as §1"}, "[6]": {"biological_target": "Plasminogen (Homo sapiens) (UniProt P00747)", "sequence (P00747 97-580 limits assumed)": "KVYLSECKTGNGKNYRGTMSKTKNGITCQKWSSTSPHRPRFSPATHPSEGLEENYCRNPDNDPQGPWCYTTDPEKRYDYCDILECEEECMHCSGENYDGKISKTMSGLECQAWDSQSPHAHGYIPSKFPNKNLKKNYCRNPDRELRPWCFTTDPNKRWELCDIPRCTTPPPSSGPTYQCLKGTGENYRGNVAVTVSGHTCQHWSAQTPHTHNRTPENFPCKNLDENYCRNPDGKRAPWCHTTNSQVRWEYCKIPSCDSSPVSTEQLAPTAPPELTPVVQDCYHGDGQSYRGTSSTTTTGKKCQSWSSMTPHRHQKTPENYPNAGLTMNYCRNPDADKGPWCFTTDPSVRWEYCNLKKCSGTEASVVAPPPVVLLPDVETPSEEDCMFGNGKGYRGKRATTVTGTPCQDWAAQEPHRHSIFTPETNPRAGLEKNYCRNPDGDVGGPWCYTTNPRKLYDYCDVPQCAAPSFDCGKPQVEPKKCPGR", "sequence (P00747 581-810 limits assumed)": "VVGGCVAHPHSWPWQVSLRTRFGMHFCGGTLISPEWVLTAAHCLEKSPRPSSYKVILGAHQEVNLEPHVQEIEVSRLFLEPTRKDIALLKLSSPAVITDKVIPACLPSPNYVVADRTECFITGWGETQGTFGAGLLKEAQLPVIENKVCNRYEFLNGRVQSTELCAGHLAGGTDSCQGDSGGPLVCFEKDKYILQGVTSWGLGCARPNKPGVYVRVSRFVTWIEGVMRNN", "test": "Activity of human plasmin assessed as compound hydrolysis measuring enzyme specific activity at 50 uM at pH 7.4 in PBS buffer by RP-HPLC", "how_it_was_run": "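Specific activity from hydrolysis time courses at 37 °C with 50 µM substrate. Plasmin in PBS pH 7.4; cathepsin B diluted two-fold in PBS-NAC, reacted in PBS-NAC (10 mM N-acetylcysteine) pH 6.5. Ethanol-quenched aliquots, protein precipitated at −20 °C, RP-HPLC at 480 nm tracking dox release. Linear least-squares slope used; 1 U = 1 µM substrate hydrolysed per min.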"}, "[7]": {"test": "Cytotoxicity against human L3.6PL cells incubated for 24 hrs measured after 5 days in presence of 0.2 U human plasmin", "type": "functional, cell-based", "how_it_was_run": "as §1"}, "[8]": {"organism": "Homo sapiens", "test": "Selectivity ratio of Kcat of human plasmin to Kcat of human cathepsin B", "how_it_was_run": "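Michaelis–Menten kinetics with human enzymes and substrate at 10–400 µM, 37 °C. Plasmin: 0.2 U in PBS pH 7.4 for 4 min. Cathepsin B: 0.08 U in PBS with 10 mM N-acetylcysteine, pH 6.5, for 20 min. Quenched with ethanol, held at −20 °C ≥2 h, centrifuged. Dox release read by RP-HPLC at 480 nm. Rates (µM/min) fit by non-linear least squares; triplicate.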"}, "[9]": {"system": "MCF7", "test": "Cytotoxicity against human MCF7 cells incubated for 24 hrs measured after 5 days", "type": "functional, cell-based", "how_it_was_run": "as §1"}, "[10]": {"test": "Prodrug conversion assessed as release dozax at 50 uM at pH 7.4 in PBS buffer in absence of human plasmin after 24 hrs by RP-HPLC", "type": "ADME", "details": "pH 7.4, 24 h", "how_it_was_run": "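Enzyme-free control: 50 µM prodrug in PBS at 37 °C over 24 h, RP-HPLC monitoring dox at 480 nm.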"}, "[11]": {"biological_target": "Plasminogen (Homo sapiens) (UniProt P00747)", "test": "Activity of human plasmin assessed as enzyme catalytic efficiency for compound hydrolysis at 50 uM at pH 7.4 in PBS buffer by RP-HPLC", "how_it_was_run": "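Michaelis-Menten kinetics, substrate 10–400 µM at 37 °C. Plasmin: 0.2 U, PBS pH 7.4, 4 min. Cathepsin B: 0.08 U, PBS-NAC pH 6.5, 20 min. Quenched with equal volume ethanol, −20 °C ≥2 h, centrifuged, supernatant RP-HPLC at 480 nm. Rates (µM/min) fit by non-linear least squares; triplicates.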"}, "[12]": {"system": "SHP77", "test": "Cytotoxicity against human doxorubicin-resistant SHP77 cells incubated for 24 hrs measured after 5 days", "type": "functional, cell-based", "how_it_was_run": "as §1"}, "[13]": {"system": "MIA PaCa-2", "test": "Cytotoxicity against human MIAPaCa2 cells incubated for 24 hrs measured after 5 days in presence of 0.2 U papain", "type": "functional, cell-based", "how_it_was_run": "as §1"}, "[14]": {"test": "Cytotoxicity against doxorubicin-resistant human NCI-ADR-RES.cells incubated for 24 hrs measured after 5 days in presence of 0.2 U human plasmin", "type": "functional, cell-based", "how_it_was_run": "as §1"}, "[15]": {"system": "MCF7", "test": "Drug uptake in human MCF7 cells increase in compound uptake-induced anthracycline fluorescence in absence of plasmin at 0.5 uM up to 5 hrs by flow cytometry relative to untreated control", "type": "ADME, cell-based", "details": "mcf7, 5 h", "how_it_was_run": "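MCF-7 or MiaPaCa-2 plated 250,000/well, adhered overnight, switched to serum-free medium with 0.5 µM prodrug alone or plus 0.2 U human plasmin (final) for up to 5 h. Trypsinised cells read by flow cytometry (FL3) for anthracycline fluorescence; mean values expressed as fold over untreated cells.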"}, "[16]": {"system": "MIA PaCa-2", "test": "Cytotoxicity against human MIAPaCa2 cells incubated for 24 hrs measured after 5 days in presence of 5 uM aprotinin", "type": "functional, cell-based", "how_it_was_run": "as §1"}, "[17]": {"test": "Cytotoxicity against human L3.5 cells incubated for 24 hrs measured after 5 day", "type": "functional, cell-based", "how_it_was_run": "as §1"}, "[18]": {"system": "MIA PaCa-2", "test": "Cytotoxicity against human MIAPaCa2 cells incubated for 24 hrs measured after 5 days", "type": "functional, cell-based", "how_it_was_run": "as §1"}, "[19]": {"test": "Cytotoxicity against human L3.6PL cells incubated for 24 hrs measured after 5 day", "type": "functional, cell-based", "how_it_was_run": "as §1"}, "[20]": {"system": "MCF7", "test": "Cytotoxicity against human MCF7 cells incubated for 24 hrs measured after 5 days in presence of 0.2 U plasmin", "type": "functional, cell-based", "how_it_was_run": "as §1"}, "[21]": {"test": "Cytotoxicity against human L3.3 cells incubated for 24 hrs measured after 5 day", "type": "functional, cell-based", "how_it_was_run": "as §1"}}, "data": [{"smiles": "COc1cccc2c1C(=O)c1c(O)c3c(c(O)c1C2=O)C[C@@](O)(C(=O)CO)C[C@@H]3O[C@H]1C[C@H]2[C@H](OCN2C(=O)OCc2ccc(NC(=O)[C@H](CCCCN)NC(=O)[C@H](Cc3ccccc3)NC(=O)[C@@H](C)NC(=O)CNC(C)=O)cc2)[C@H](C)O1.O=P(O)(O)O", "values": [{"measurement": "IC50", "setting": "[1]", "value": 912, "unit": "nM"}, {"measurement": "IC50", "setting": "[2]", "value": 39.8, "unit": "nM"}, {"measurement": "IC50", "setting": "[3]", "value": 158, "unit": "nM"}, {"measurement": "IC50", "setting": "[4]", "value": 3.02, "unit": "nM"}, {"measurement": "IC50", "setting": "[5]", "value": 29.5, "unit": "nM"}, {"measurement": "Activity", "setting": "[6]", "value": 1940, "unit": "U/mg"}, {"measurement": "IC50", "setting": "[7]", "value": 3.16, "unit": "nM"}, {"measurement": "Ratio", "setting": "[8]", "value": 5}, {"measurement": "IC50", "setting": "[9]", "value": 200, "unit": "nM"}, {"measurement": "Stability", "setting": "[10]", "value": "Stable"}, {"measurement": "Activity", "setting": "[11]", "value": 1.43, "unit": "×10⁴ /M/s"}, {"measurement": "IC50", "setting": "[12]", "value": 1580, "unit": "nM"}, {"measurement": "IC50", "setting": "[13]", "value": 69.2, "unit": "nM"}, {"measurement": "IC50", "setting": "[14]", "value": 11.7, "unit": "nM"}, {"measurement": "fold change (FC)", "setting": "[15]", "value": 2}, {"measurement": "IC50", "setting": "[16]", "value": 282, "unit": "nM"}, {"measurement": "IC50", "setting": "[17]", "value": 224, "unit": "nM"}, {"measurement": "IC50", "setting": "[18]", "value": 251, "unit": "nM"}, {"measurement": "IC50", "setting": "[19]", "value": 316, "unit": "nM"}, {"measurement": "IC50", "setting": "[20]", "value": 26.9, "unit": "nM"}, {"measurement": "IC50", "setting": "[21]", "value": 251, "unit": "nM"}]}]}
